In the assay the test system is HEp-2 viability, ATP luminescence (CellTiter-Glo). Put plainly: HEp-2 viability by ATP luminescence – cell-based, CellTiter-Glo, synthesized compounds, set 7, cytotoxicity control for RSV inhibitor project, dose response (AID 504674). The essentials: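 assay system = HEp-2 cells | amount = 10,595 cells/well | medium = DMEM/F12 | compound dosing = 8-point twofold dilution series, 50 to 0.39 µM, 0.5% DMSO | incubation = 6 d compound exposure, 37 °C | measured by = ATP luminescence with CellTiter-Glo reagent | benchmarks = cell-only wells as reference | replication = each concentration tested in triplicate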

This note sets out measurements from PubChem BioAssay AID504674 (Southern Research Specialized Biocontainment Screening …, 2011).

A word on the CC50: it is the concentration giving 50% cytotoxicity.

Molecules are shown by their SMILES. Active and inactive are the calls of the source.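 How the source made its calls: active means cell viability under 70% at any tested concentration, a measure not printed in our tables; inactive means the rest.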

Regarding `COCCNC(=O)c1ccc(Cn2c(=O)c3ccccc3n(Cc3ccc(C)cc3)c2=O)cc1`, the CC50 is > 50 µM (inactive).

With `COc1ccc(C)c(NC(=O)[C@@H]2CCCN2S(=O)(=O)c2cccc3cccnc23)c1`, the CC50 was > 50 µM (inactive).

With `Cc1ccc(Cn2c(=O)n(Cc3ccc(C(=O)N4CCOCC4)cc3)c(=O)c3ccccc32)cc1`, the CC50 was 16.6 µM.

Regarding `COCCCNC(=O)c1ccc(Cn2c(=O)c3ccc(C)cc3n(Cc3ccc(C)cc3)c2=O)cc1`, the CC50 is > 50 µM (inactive).

Consider `Cc1ccc(Cl)cc1NC(=O)[C@@H]1CCCN1S(=O)(=O)c1cccc2cccnc12`, for which the CC50 was 13 µM.

`Cc1ccc(CNC(=O)C2CCN(S(=O)(=O)c3cccc4nonc34)CC2)c(C)c1`: the CC50 was > 50 µM (inactive).

Regarding `Cc1ccc(Cn2c(=O)n(Cc3ccc(C(=O)N4CCCCC4)cc3)c(=O)c3ccccc32)cc1`, the CC50 is 5.12 µM.

Regarding `Cc1ccc(Cn2c(=O)n(Cc3ccc(C(=O)N4CCCC4)cc3)c(=O)c3ccccc32)cc1`, the CC50 was 4.6 µM.

On to `Cc1ccc(NC(=O)[C@@H]2CCCN2S(=O)(=O)c2cccc3nonc23)c(C)c1`, for which the CC50 is > 50 µM (inactive).

Consider `Cc1ccc(Cn2c(=O)n(Cc3ccc(C(=O)NC4CCCCC4)cc3)c(=O)c3ccccc32)cc1`, for which the CC50 was > 50 µM (inactive).

As to `COCCCNC(=O)c1ccc(Cn2c(=O)c3ccc(OC)cc3n(Cc3ccc(C)cc3)c2=O)cc1`, the CC50 is 11.7 µM.

Take `COCCCNC(=O)c1ccc(Cn2c(=O)c3ccc(C(F)(F)F)cc3n(Cc3ccc(C)cc3)c2=O)cc1`: the CC50 was > 50 µM (inactive).

Turning to `O=C(NCc1ccc(Cl)cc1)C1CCN(S(=O)(=O)c2cccc3nonc23)CC1`, the CC50 was > 50 µM (inactive).

With `Cc1ccc(Cn2c(=O)n(Cc3ccc(C(=O)N(C)C)cc3)c(=O)c3ccccc32)cc1`, the CC50 is 11 µM.

For `COc1ccccc1NC(=O)[C@@H]1CCCN1S(=O)(=O)c1cccc2nonc12`, the CC50 was > 50 µM (inactive).

Turning to `O=C(NCc1cccc(Cl)c1)C1CCN(S(=O)(=O)c2cccc3nonc23)CC1`, the CC50 is > 50 µM (inactive).
